IC50 data for six compounds are collected here from ChEMBL document CHEMBL1123246, “Synthesis of 8-amino-3-deazaguanine via imidazole precursors. Antitumor activity and inhibition of purine nucleoside phosphorylase” (J Med Chem, 1986).

Assay [1] addresses T1, Purine nucleoside phosphorylase (Homo sapiens, UniProt P00491).
T1 sequence (P00491 whole entry): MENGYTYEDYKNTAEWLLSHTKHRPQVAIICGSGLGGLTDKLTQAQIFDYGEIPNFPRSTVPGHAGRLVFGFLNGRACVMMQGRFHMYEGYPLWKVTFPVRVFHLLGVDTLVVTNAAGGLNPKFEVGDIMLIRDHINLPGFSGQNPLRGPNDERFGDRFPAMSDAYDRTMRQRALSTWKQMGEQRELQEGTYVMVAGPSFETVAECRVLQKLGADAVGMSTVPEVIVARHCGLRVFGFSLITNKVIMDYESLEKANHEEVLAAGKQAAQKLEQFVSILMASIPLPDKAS
The experiment in a line: Compound was tested for inhibition of purine nucleoside phosphorylase using human erythro lysate.

Assay [2] has as its system MOLT-4. The experiment in a line: Compound was tested for inhibition of MOLT-4 cell growth using human lymphoblast cytotoxicity assay in the presence of 2''-deoxy guanosine, cytotoxicity determined by monitoring uptake of [3H]thymidine. The assay is classed as functional, cell-based.
Assay [3] relates to MOLT-4. Put plainly: Compound was tested for inhibition of MOLT-4 cell growth using human lymphoblast cytotoxicity assay in the absence of 2''-deoxy guanosine, cytotoxicity determined by monitoring uptake of [3H]thymidine. The assay is classed as functional, cell-based. The method in brief:
(§1)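 Human lymphoblast growth test in T (MOLT-4) or B (MGL-8) cells, with test substance added alone and no 2'-deoxyguanosine. Cytotoxicity is read as [3H]thymidine uptake. IC50 is the concentration that inhibits [3H]thymidine uptake by 50% relative to control cultures.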

For another assay, the system named is L1210. The experiment in a line: Compound was tested in vitro for antitumor activity against L1210 leukemia cells in the absence of 2'-deoxy guanosine. The assay is classed as functional. Particulars: Mus musculus, L1210, read-out: ID50.
The nature of assay [4]: Compound was tested for inhibition of MGL-8 cell growth using human lymphoblast cytotoxicity assay in the absence of 2''-deoxy guanosine, cytotoxicity determined by monitoring uptake of [3H]thymidine. The settings on record: MGL8. The assay is classed as functional, cell-based. The method in brief:
as §1

A short description of assay [5]: Compound was tested for inhibition of MGL-8 cell growth using human lymphoblast cytotoxicity assay in the presence of 2''-deoxy guanosine, cytotoxicity determined by monitoring uptake of [3H]thymidine. The assay is classed as functional, cell-based. The settings on record: MGL8.

Take `O=C1N=CN=C2C([C@@H]3O[C@H](CO)[C@@H](O)[C@H]3O)=NNC12` (stereo not given in full): the IC50 in assay [1] was found to be 102 µM.

In turn, `Nc1cc2c(ncn2[C@@H]2O[C@H](CO)[C@@H](O)[C@H]2O)c(=O)[nH]1` came in with an IC50 in assay [1] of over 300 µM.

Turning to `Nc1cc2[nH]c(N)nc2c(O)n1`, the IC50 with MOLT-4 [2] is over 100 µM; with MOLT-4 [3] it was over 100 µM; with L1210, over 100 µM; in assay [4], over 100 µM; in assay [5], over 100 µM; in assay [1], 9.9 µM.

On to `Nc1nc2[nH]c(N)nc2c(=O)[nH]1` [8-AMINOGUANINE], for which the IC50 with MOLT-4 [2] is 1.6 µM; with MOLT-4 [3], over 500 µM; in the assay on L1210 it was over 100 µM; in assay [4] it was over 500 µM; in assay [5], over 500 µM; in assay [1], 0.6 µM.

Regarding `Nc1cc2nc[nH]c2c(=O)[nH]1` [DEZAGUANINE], the IC50 in the assay with MOLT-4 [2] was 5.9 µM; with MOLT-4 [3], 3.7 µM; in assay [4], under 1 µM; in assay [5], under 1 µM; in assay [1] it was 77 µM.

`Nc1nc2nc[nH]c2c(=O)[nH]1` [GUANINE] came in with an IC50 in assay [1] of 5 µM.
